In brackets after ≈: the same amount, converted by molar mass. Activity calls are given as the source filed them. The calls are words filed in the database; no cut-off is given here.
Assays:
[1] = Cytotoxicity in human HepG2 cells incubated for 24 hrs by MTT assay; type: toxicity, cell-based
How it was run: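 HepG2 cells, 1 × 10^4 per well in DMEM/10% FBS, 24 h attachment; compounds 200 to 0.19 μg ml−1 for 24 h at 37 °C, 5% CO2; MTT 2.5 mg ml−1 for 3 h, formazan in DMSO, OD 570 nm; doxorubicin 10 μM control.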

Staphylococcus aureus [2] = experiment: Antibacterial activity against methicillin-resistant Staphylococcus aureus ATCC 15187 incubated for 24 hrs by Alamar blue staining based microdilution method; type: functional
Escherichia coli = experiment: Antibacterial activity against Escherichia coli ATCC 25922 incubated for 24 hrs by Alamar blue staining based microdilution method; type: functional
Staphylococcus aureus [3] = experiment: Antibacterial activity against Staphylococcus aureus ATCC 29213 incubated for 24 hrs by Alamar blue staining based microdilution method; type: functional

Row | SMILES | IC50 at 24 h [1] | MIC (Staphylococcus aureus [2]) | MIC (Escherichia coli) | MIC (Staphylococcus aureus [3])
1 | CCCc1nn(C)c2c(N3CCN(c4cccc(O)c4)CC3)nc(-c3ccc([N+](=O)[O-])o3)nc12 | > 50 µg/mL | > 32 µg/mL | inactive | > 32 µg/mL
2 | CCCc1nn(C)c2c(N3CCC(c4ccccc4)CC3)nc(-c3ccc([N+](=O)[O-])o3)nc12 | > 50 µg/mL | > 32 µg/mL | inactive | > 32 µg/mL
3 | CCCc1nn(C)c2c(Nc3ccc(C(F)(F)F)cc3)nc(-c3ccc([N+](=O)[O-])o3)nc12 | > 50 µg/mL | > 32 µg/mL | inactive | > 32 µg/mL
4 | CCCc1nn(C)c2c(=O)[nH]c(-c3ccc([N+](=O)[O-])o3)nc12 | > 50 µg/mL | 8 µg/mL (≈ 26.4 µM) | inactive | 8 µg/mL (≈ 26.4 µM)
5 | CCCc1nn(C)c2c(N3CCOCC3)nc(-c3ccc([N+](=O)[O-])o3)nc12 | > 50 µg/mL | > 32 µg/mL | inactive | > 32 µg/mL
6 | CCCc1nn(C)c2c(N3CCCC3)nc(-c3ccc([N+](=O)[O-])o3)nc12 | > 50 µg/mL | > 32 µg/mL | inactive | > 32 µg/mL
7 | CCCc1nn(C)c2c(NCc3cccnc3)nc(-c3ccc([N+](=O)[O-])o3)nc12 | > 50 µg/mL | 4 µg/mL (≈ 10.2 µM) | inactive | 8 µg/mL (≈ 20.3 µM)
8 | CCCc1nn(C)c2c(NCc3ccc(OC)cc3)nc(-c3ccc([N+](=O)[O-])o3)nc12 | > 50 µg/mL | > 32 µg/mL | inactive | > 32 µg/mL
9 | CCCc1nn(C)c2c(N3CCC(=O)CC3)nc(-c3ccc([N+](=O)[O-])o3)nc12 | > 50 µg/mL | 16 µg/mL (≈ 41.6 µM) | inactive | > 32 µg/mL
10 | CCCc1nn(C)c2c(NCCO)nc(-c3ccc([N+](=O)[O-])o3)nc12 | > 50 µg/mL | 8 µg/mL (≈ 23.1 µM) | inactive | > 32 µg/mL
11 | CCCc1nn(C)c2c(NCCCCCCO)nc(-c3ccc([N+](=O)[O-])o3)nc12 | > 50 µg/mL | 2 µg/mL (≈ 4.97 µM) | inactive | 32 µg/mL (≈ 79.5 µM)
12 | CCCc1nn(C)c2c(NCc3ccncc3)nc(-c3ccc([N+](=O)[O-])o3)nc12 | > 50 µg/mL | 1 µg/mL (≈ 2.54 µM) | inactive | 1 µg/mL (≈ 2.54 µM)
13 | CCCc1nn(C)c2c(N3CCC(O)CC3)nc(-c3ccc([N+](=O)[O-])o3)nc12 | > 50 µg/mL | 0.5 µg/mL (≈ 1.29 µM) | inactive | 16 µg/mL (≈ 41.4 µM)
14 | CCCc1nn(C)c2c(NCCCN3CCOCC3)nc(-c3ccc([N+](=O)[O-])o3)nc12 | > 50 µg/mL | > 32 µg/mL | inactive | > 32 µg/mL
15 | CCCc1nn(C)c2c(N3CCC(CO)CC3)nc(-c3ccc([N+](=O)[O-])o3)nc12 | > 50 µg/mL | > 32 µg/mL | inactive | > 32 µg/mL
16 | CCCc1nn(C)c2c(NCCCCCO)nc(-c3ccc([N+](=O)[O-])o3)nc12 | 38.1 µg/mL (≈ 98.1 µM) | 0.5 µg/mL (≈ 1.29 µM) | inactive | 4 µg/mL (≈ 10.3 µM)
17 | CCCc1nn(C)c2c(N3CCN(c4ccncc4)CC3)nc(-c3ccc([N+](=O)[O-])o3)nc12 | > 50 µg/mL | 0.25 µg/mL (≈ 0.557 µM) | inactive | 1 µg/mL (≈ 2.23 µM)
18 | CCCc1nn(C)c2c(Nc3ccncc3)nc(-c3ccc([N+](=O)[O-])o3)nc12 | > 50 µg/mL | 4 µg/mL (≈ 10.5 µM) | 4 µg/mL (≈ 10.5 µM) | 0.5 µg/mL (≈ 1.32 µM)
19 | CCCc1nn(C)c2c(Nc3cccc(O)c3)nc(-c3ccc([N+](=O)[O-])o3)nc12 | > 50 µg/mL | 1 µg/mL (≈ 2.54 µM) | inactive | 4 µg/mL (≈ 10.1 µM)

Row | SMILES | IC50 at 24 h [1] | MIC (Staphylococcus aureus [2]) | MIC (Escherichia coli) | MIC (Staphylococcus aureus [3])
20 | CCCc1nn(C)c2c(NCc3ccc(OC)c(F)c3)nc(-c3ccc([N+](=O)[O-])o3)nc12 | > 50 µg/mL | > 32 µg/mL | inactive | > 32 µg/mL
21 | CCCc1nn(C)c2c(NCCN3CCOCC3)nc(-c3ccc([N+](=O)[O-])o3)nc12 | > 50 µg/mL | > 32 µg/mL | inactive | > 32 µg/mL
22 | CCCc1nn(C)c2c(Nc3cccc(F)c3)nc(-c3ccc([N+](=O)[O-])o3)nc12 | 38.9 µg/mL (≈ 98 µM) | 4 µg/mL (≈ 10.1 µM) | inactive | > 32 µg/mL
23 | CCCc1nn(C)c2c(NCCN3CCCCC3)nc(-c3ccc([N+](=O)[O-])o3)nc12 | > 50 µg/mL | > 32 µg/mL | inactive | > 32 µg/mL
24 | CCCc1nn(C)c2c(NCCCCO)nc(-c3ccc([N+](=O)[O-])o3)nc12 | > 50 µg/mL | 0.25 µg/mL (≈ 0.668 µM) | inactive | 4 µg/mL (≈ 10.7 µM)
25 | CCCc1nn(C)c2c(NCc3ccccc3)nc(-c3ccc([N+](=O)[O-])o3)nc12 | > 50 µg/mL | > 32 µg/mL | inactive | > 32 µg/mL
26 | CCCc1nn(C)c2c(Nc3ccccc3O)nc(-c3ccc([N+](=O)[O-])o3)nc12 | > 50 µg/mL | 1 µg/mL (≈ 2.54 µM) | inactive | 0.5 µg/mL (≈ 1.27 µM)
27 | CCCc1nn(C)c2c(N3CCN(c4ccccc4O)CC3)nc(-c3ccc([N+](=O)[O-])o3)nc12 | > 50 µg/mL | > 32 µg/mL | inactive | > 32 µg/mL
28 | CCCc1nn(C)c2c(Nc3ccc(OC(F)(F)F)cc3)nc(-c3ccc([N+](=O)[O-])o3)nc12 | > 50 µg/mL | > 32 µg/mL | inactive | > 32 µg/mL
29 | CCCc1nn(C)c2c(NC3CCOCC3)nc(-c3ccc([N+](=O)[O-])o3)nc12 | > 50 µg/mL | > 32 µg/mL | inactive | > 32 µg/mL
30 | CCCc1nn(C)c2c(N3CCC(CCO)CC3)nc(-c3ccc([N+](=O)[O-])o3)nc12 | > 50 µg/mL | > 32 µg/mL | inactive | > 32 µg/mL
31 | CCCc1nn(C)c2c(N3CCN(C)CC3)nc(-c3ccc([N+](=O)[O-])o3)nc12 | > 50 µg/mL | > 32 µg/mL | inactive | > 32 µg/mL
32 | CCCc1nn(C)c2c(N3CCCCC3)nc(-c3ccc([N+](=O)[O-])o3)nc12 | > 50 µg/mL | > 32 µg/mL | inactive | > 32 µg/mL
33 | CCCc1nn(C)c2c(Nc3ccc(OC)cc3)nc(-c3ccc([N+](=O)[O-])o3)nc12 | > 50 µg/mL | > 32 µg/mL | inactive | > 32 µg/mL
34 | CCCc1nn(C)c2c(Nc3ccc(F)cc3)nc(-c3ccc([N+](=O)[O-])o3)nc12 | > 50 µg/mL | 0.25 µg/mL (≈ 0.631 µM) | inactive | 8 µg/mL (≈ 20.2 µM)
35 | CCCc1nn(C)c2c(Nc3ccc(Br)cc3)nc(-c3ccc([N+](=O)[O-])o3)nc12 | > 50 µg/mL | > 32 µg/mL | inactive | > 32 µg/mL
36 | CCCc1nn(C)c2c(NCCCO)nc(-c3ccc([N+](=O)[O-])o3)nc12 | > 50 µg/mL | 2 µg/mL (≈ 5.55 µM) | inactive | 4 µg/mL (≈ 11.1 µM)
37 | CCCc1nn(C)c2c(Nc3ccc(Cl)cc3)nc(-c3ccc([N+](=O)[O-])o3)nc12 | > 50 µg/mL | > 32 µg/mL | inactive | > 32 µg/mL

— ChEMBL document CHEMBL6182837, “Discovery and biological evaluation of nitrofuranyl-pyrazolopyrimidine hybrid conjugates as potent antimicrobial agents targeting Staphylococcus aureus and methicillin-resistant S. aureus” (RSC Med Chem, 2025)
